From ChEMBL document CHEMBL2417524, “Cytotoxic clerodane diterpenoids from the leaves and twigs of Casearia balansae” (J Nat Prod, 2013) come the findings set out here.

One experiment concerns WI-38. In words: Cytotoxicity against human WI38 cells after 72 hrs by MTT assay. It counts as cell-based. As to conditions: WI-38, 72 h. In a few lines: (§1)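 Antiproliferative screen on cancer lines PC3, DU145, SKOV3 and A549 and on normal human WI-38 fibroblasts. Paclitaxel was the positive control and DMSO the negative control. IC50 in μM reported as the mean of duplicate measurements.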
(Formazan colour is commonly taken as a measure of viable cells.)

Another experiment concerns A549. In words: Cytotoxicity against human A549 cells after 72 hrs by MTT assay. It counts as functional, cell-based. As to conditions: A549, 72 h. In a few lines:
as §1

A further experiment deals with DU-145. In words: Cytotoxicity against human DU145 cells after 72 hrs by MTT assay. The class given is functional, cell-based. As to conditions: DU-145, 72 h. An outline of the steps: as §1
For a further experiment, the system named is SK-OV-3. Description: Cytotoxicity against human SKOV3 cells after 72 hrs by MTT assay. It counts as functional, cell-based. As to conditions: SK-OV-3, 72 h. An outline of the steps:
as §1

For a further experiment, the system named is PC-3. In words: Cytotoxicity against human PC3 cells after 72 hrs by MTT assay. It counts as functional, cell-based. As to conditions: PC-3, 72 h. An outline of the steps: as §1

For `C=CC(=C)CC[C@]1(C)[C@H]2C[C@H](OC(C)=O)C=C3[C@@H](OCC)O[C@H](OC(C)=O)[C@@]32[C@H](OC)C[C@@H]1C`, the IC50 amounted to 57.6 µM in the experiment on WI-38; 45.2 µM in the experiment with A549; 51.7 µM in the experiment with DU-145; 99.8 µM with SK-OV-3; 46.4 µM in the experiment on PC-3.

`C=CC(=C)CC[C@]1(C)[C@H]2C[C@@H](OC(C)=O)C=C3[C@H](OC(C)=O)O[C@H](OC(C)=O)[C@@]32[C@H](OC)C[C@@H]1C`: the 50% inhibitory concentration (IC50) stood at 13.3 µM with WI-38; 7.1 µM in the experiment on A549; 4.3 µM in the experiment with DU-145; 6.2 µM in the experiment on SK-OV-3; 4.7 µM in the experiment with PC-3.

Regarding `C=CC(=C)CC[C@]1(C)[C@H]2C[C@H]3C[C@@H]4[C@H](OC(C)=O)O[C@H](O3)[C@@]42CC[C@@H]1C`, the concentration for half-maximal inhibition (IC50) worked out at 41 µM in the experiment with WI-38; 19.7 µM in the experiment on A549; 13.3 µM in the experiment with DU-145; 30.6 µM in the experiment with SK-OV-3; 6.2 µM in the experiment on PC-3.

`C=CC(=C)CC[C@]1(C)[C@H]2C[C@H]3C[C@@H]4[C@@H](OC(C)=O)O[C@H](O3)[C@@]42CC[C@@H]1C`: the half-maximal inhibitory concentration (IC50) was found to be 51 µM with WI-38; 24 µM in the experiment on A549; 14.1 µM in the experiment on DU-145; 36.2 µM in the experiment with SK-OV-3; 5.6 µM in the experiment on PC-3.

For the compound `C=CC(=C)CC[C@]1(C)[C@H]2C[C@H](O)C[C@@H]3[C@H](OC(=O)CCC)O[C@H](OC(C)=O)[C@@]32CC[C@@H]1C`, the 50% inhibitory concentration (IC50) turned out to be 58.1 µM in the experiment with WI-38; 13.9 µM in the experiment with A549; 67.2 µM in the experiment with DU-145; 25.3 µM with SK-OV-3; 7.2 µM in the experiment on PC-3.

Take `C=CC(=C)CC[C@]1(C)[C@H]2C[C@H](OC(=O)C(C)CC)C=C3[C@@H](OCC)O[C@H](OC(C)=O)[C@@]32[C@H](O)C[C@@H]1C` (relative stereo): the IC50 with WI-38 stood at 60.2 µM; in the experiment on A549 it was 49.8 µM; in the experiment with DU-145, 14.8 µM; in the experiment with SK-OV-3, 15.3 µM; in the experiment with PC-3, 46.9 µM.

With `C=CC(=C)CC[C@]1(C)[C@H]2CC(=O)C=C3[C@H](OC(C)=O)O[C@H](OC(C)=O)[C@@]32[C@H](OC)C[C@@H]1C` (relative stereo), the concentration for half-maximal inhibition (IC50) in the experiment on WI-38 turned out to be 20.3 µM; in the experiment on A549, 13.3 µM; with DU-145, 5.6 µM; with SK-OV-3 it was 17.6 µM; in the experiment on PC-3, 6.5 µM.

As for `C=CC(=C)CC[C@]1(C)[C@H]2CC(=O)C=C3[C@H](OC(=O)CCC)O[C@H](OC(C)=O)[C@@]32[C@H](OC)C[C@@H]1C` (relative stereo), the 50% inhibitory concentration (IC50) was found to be 14.8 µM in the experiment with WI-38; 11.3 µM in the experiment on A549; 7.2 µM with DU-145; 7.2 µM with SK-OV-3; 4.6 µM in the experiment on PC-3.

On to `C=C(C)[C@@H](C)C[C@@H](O)[C@@H](C)[C@H]1CC[C@@]2(C)[C@@H]3CCC4=C(C[C@]35O[C@@H]5C[C@]12C)C(=O)C=CC4(C)C` (relative stereo), for which the concentration for half-maximal inhibition (IC50) is 78.4 µM in the experiment on WI-38; 37.7 µM with A549; 26.1 µM in the experiment with DU-145; 73.8 µM with SK-OV-3; 22.5 µM with PC-3.

In the case of `C=CC(=C)CC[C@]1(C)[C@H](C)CC[C@@]23[C@@H](OC(C)=O)O[C@H](OC(C)=O)[C@@H]2C[C@H](O)C[C@@H]13` (relative stereo), the half-maximal inhibitory concentration (IC50) turned out to be 26.3 µM in the experiment on WI-38; 15.2 µM in the experiment with A549; 6.6 µM in the experiment with DU-145; 17.9 µM with SK-OV-3; 8.2 µM with PC-3.

For `C=CC(=C)CC[C@]1(C)[C@H]2C[C@H](OC(=O)C(C)CC)C=C3[C@H](OC(C)=O)O[C@@H](OC(C)=O)[C@@]32[C@H](OC)C[C@@H]1C` (relative stereo), the IC50 in the experiment with WI-38 worked out at 13.3 µM; in the experiment on A549, 7.9 µM; in the experiment on DU-145, 4.8 µM; in the experiment on SK-OV-3, 7.2 µM; in the experiment on PC-3, 5.6 µM.

For the compound `C=CC(=C)CC[C@]1(C)[C@H]2C[C@@H](OC(C)=O)C[C@@H]3[C@H](OC(C)=O)O[C@H](OC(C)=O)[C@@]32CC[C@@H]1C` (relative stereo), the IC50 came to 56.9 µM in the experiment with WI-38; 66.2 µM in the experiment on A549; 20 µM in the experiment on DU-145; 38.2 µM in the experiment with SK-OV-3; 36.1 µM in the experiment with PC-3.

In the case of `C=CC(=C)CC[C@]1(C)[C@H]2C[C@@H](O)C[C@@H]3[C@H](OC(=O)CCC)O[C@H](OC(C)=O)[C@@]32CC[C@@H]1C` (relative stereo), the IC50 with WI-38 was determined as 21.1 µM; in the experiment with A549, 16.2 µM; in the experiment on DU-145, 5.8 µM; with SK-OV-3, 10.2 µM; in the experiment with PC-3, 6.3 µM.

With `C=CC(=C)CC[C@]1(C)[C@H]2C[C@@H](OC(C)=O)C=C3[C@@H](OCC)O[C@H](OC(C)=O)[C@@]32[C@H](OC)C[C@@H]1C` (relative stereo), the half-maximal inhibitory concentration (IC50) in the experiment on WI-38 amounted to 55.7 µM; in the experiment with A549 it was 53.3 µM; with DU-145, 47.2 µM; with SK-OV-3, 35.9 µM; in the experiment on PC-3, 34.2 µM.

As for `C=CC(=C)CC[C@]1(C)[C@H]2C[C@H](OC(=O)C(C)CC)C=C3[C@H](OC(C)=O)O[C@H](OC(C)=O)[C@@]32[C@H](O)C[C@@H]1C` (relative stereo), the IC50 came to 9.8 µM with WI-38; 5.7 µM with A549; 4.3 µM with DU-145; 5.1 µM with SK-OV-3; 4.5 µM in the experiment with PC-3.

`C=CC(=C)CC[C@]1(C)[C@H]2C[C@H](OC(=O)C(C)CC)C=C3[C@H](OC(=O)CCC)O[C@H](OC(C)=O)[C@@]32[C@H](O)C[C@@H]1C` (stereo partly drawn) [CASEAMEMBRIN A]: the IC50 in the experiment with WI-38 was determined as 19.6 µM; with A549, 15.7 µM; in the experiment on DU-145, 5 µM; in the experiment on SK-OV-3, 8.7 µM; with PC-3 it was 10.5 µM.

Consider `CC(=O)O[C@H]1C(=O)[C@@]2(C)[C@H]([C@H](OC(=O)c3ccccc3)[C@]3(O)C[C@H](OC(=O)[C@H](O)[C@@H](NC(=O)c4ccccc4)c4ccccc4)C(C)=C1C3(C)C)[C@]1(OC(C)=O)CO[C@@H]1C[C@@H]2O` [PACLITAXEL], for which the concentration for half-maximal inhibition (IC50) in the experiment on WI-38 came out at 0.05 µM; in the experiment with DU-145, 0.04 µM; in the experiment with PC-3, 0.02 µM.

Broadly, the IC50 is the concentration needed to halve the response being measured.
